The subject of data set [1] is Plasmodium falciparum. The data set can be described thus: ST_JUDE: Plasmodium falciparum 3D7 EC50 (uM) as measured by SYBR green dye. The data set is classed as functional, organism-based.
For data set [2], the system named is Plasmodium falciparum. The data set can be described thus: ST_JUDE: Plasmodium falciparum K1 EC50 (uM) as measured by SYBR green dye. The data set is classed as functional, organism-based.
Data set [3] concerns Plasmodium falciparum. The data set can be described thus: ST_JUDE: Cytotoxicity against Plasmodium falciparum 3D7. The data set is classed as functional, organism-based. The method in brief:
(§1)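 Asexual P. falciparum grown in human erythrocytes, exposed to compounds for 72 h, and growth read as the DNA quantity in treated versus control cultures. Dose-response run at 12 concentrations from 10 μM to 5 nM.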

Data set [4] has as its system Plasmodium falciparum. The data set can be described thus: ST_JUDE: Cytotoxicity against Plasmodium falciparum K1. In kind it is functional, organism-based. The method in brief:
as §1

Data set [5] deals with Plasmodium falciparum. The data set can be described thus: ST_JUDE: Cytotoxicity against Plasmodium falciparum V1/S. The data set is classed as functional, organism-based.
Data set [6] deals with Toxoplasma gondii. Put plainly: ST_JUDE: Growth inhibition of to Toxoplasma gondii, in human U-2OS cells, as measured by luciferase. To be noted: RH, U2OS. In kind it is functional, organism-based. Summed up: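 T. gondii parasites engineered to express luciferase; drug sensitivity read by luminescence.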
Data set [7] has as its system Trypanosoma brucei. Put plainly: ST_JUDE: Cytotoxicity using luciferase to measure ATP as an indicator of the viability of Trypanosoma brucei. In kind it is functional, organism-based.
Data set [8] has as its system Leishmania major. The data set can be described thus: ST_JUDE: Cytotoxicity using Alamar Blue to measure viability of Leishmania major. The data set is classed as functional, organism-based. Summed up:
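L. major promastigotes; drug susceptibility read with Alamar Blue.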

Data set [9] in a line: ST_JUDE: Cytotoxicity using luciferase to measure ATP as an indicator of the viability of human foreskin fibroblast cells (BJ). The data set is classed as toxicity, cell-based.
Data set [10] in a line: ST_JUDE: Cytotoxicity using luciferase to measure ATP as an indicator of the viability of human epithelial hepatocellular carcinoma cells (HepG2). The data set is classed as toxicity, cell-based.
The nature of data set [11]: ST_JUDE: Cytotoxicity using luciferase to measure ATP as an indicator of the viability of human epithelial embryonic kidney cells (HEK293). In kind it is toxicity, cell-based.
Data set [12] is described as follows: ST_JUDE: Cytotoxicity using luciferase to measure ATP as an indicator of the viability of human Burkitt''s lymphoma lymphoblast cells (Raji). The data set is classed as toxicity, cell-based.
For data set [13], the system named is Plasmodium falciparum. Put plainly: ST_JUDE: Cytotoxicity against Plasmodium falciparum Dd2. The data set is classed as functional, organism-based.
Data set [14] deals with Plasmodium falciparum. Put plainly: ST_JUDE: Cytotoxicity against Plasmodium falciparum W2. The data set is classed as functional, organism-based.
In data set [15] the test system is Plasmodium falciparum. Put plainly: ST_JUDE: Cytotoxicity against Plasmodium falciparum SB-A6. The data set is classed as functional, organism-based.
Data set [16] deals with Plasmodium falciparum. Put plainly: ST_JUDE: Cytotoxicity against Plasmodium falciparum D10 transfected with yeast DHOD. The data set is classed as functional, organism-based.

These results are taken from ChEMBL document CHEMBL1154198, “Chemical genetics of Plasmodium falciparum” (Nature, 2010).

Structures are written as SMILES.

The EC50 is the concentration that produces a half-maximal response. Regarding `CCN(CC)CCCOC(=O)c1c(C)oc2cc3c(C(=O)OCCCN(CC)CC)c(C)oc3cc12`, the EC50 was 538 nM in data set [1]; 1270 nM in [2]; 2140 nM in data set [3]; 2890 nM in [4]; above 9980 nM in [5]; 10900 nM in [6]. In addition, the half-maximal effective concentration (EC50) in data set [7] was 5220 nM; in data set [8] it was above 16600 nM; in data set [9], above 38900 nM; in data set [10] it was 4710 nM; in data set [11], 29200 nM; in data set [12], 23700 nM. In addition, the EC50 in data set [13] came out at 273 nM; in data set [14], 790 nM; in [15], 537 nM; in [16], 1730 nM.

As for `Oc1ccc(Br)cc1CN1CCN(Cc2ccccc2)CC1`, the EC50 in data set [1] is 867 nM; in data set [2], 419 nM; in [3], 1230 nM; in data set [4], 401 nM; in [5] it was 582 nM; in data set [6] it was above 14900 nM. In addition, the EC50 in [7] was above 26000 nM; in [8], above 11600 nM; in data set [9] it was above 27100 nM; in data set [10], above 27100 nM; in [11], above 27100 nM; in data set [12], above 27100 nM. In addition, the EC50 in [13] was 776 nM; in [14], 848 nM; in data set [15] it was 2050 nM; in data set [16], 1750 nM.

Consider `OC(CNC1CCCCC1)Cn1c2ccc(Cl)cc2c2cc(Cl)ccc21` (stereo unspecified), for which the EC50 was 388 nM in data set [1]; 172 nM in data set [2]; 1390 nM in data set [3]; 348 nM in [4]; 974 nM in data set [5]; above 21300 nM in [6]. Moreover, the EC50 was 1970 nM in [7]; above 16600 nM in [8]; above 38800 nM in data set [9]; 17200 nM in data set [10]; above 38800 nM in [11]; above 38800 nM in [12]. The EC50 in data set [13] is 132 nM; in data set [14], 177 nM; in [15] it was 1050 nM; in data set [16] it was 916 nM.

As to `COCCO/C(O)=C1\C(C)=NC2=C(C(=O)CC(c3ccc(OC)c(OC)c3)C2)C1c1ccc(F)cc1` (stereo unspecified), the EC50 in data set [1] was 253 nM; in [2] it was 94.6 nM; in data set [3] it was 740 nM; in data set [4] it was 518 nM; in [5], 1620 nM; in data set [6] it was above 23200 nM. For the same compound, the EC50 in data set [7] was 17400 nM; in data set [8] it was above 18200 nM; in [9] it was above 42400 nM; in [10], above 42400 nM; in data set [11], above 42400 nM; in [12], above 42400 nM. For the same compound, the half-maximal effective concentration (EC50) in [13] was determined as 526 nM; in data set [14], 470 nM; in data set [15], 2670 nM; in data set [16] it was 2990 nM.

With `COc1ccc(NC(=O)C2c3ccccc3C(=O)N(C3CCCC3)C2c2cccs2)cc1` (stereo unspecified), the 50% effective concentration (EC50) in data set [1] is 979 nM; in data set [2] it was 1220 nM; in data set [3], 1230 nM; in [4], 1170 nM; in data set [5] it was 1020 nM; in [6], above 22300 nM. In addition, the concentration giving a half-maximal response (EC50) in data set [7] was 6530 nM; in [8], above 17400 nM; in data set [9], above 40700 nM; in [10], above 40700 nM; in data set [11], above 40700 nM; in data set [12], above 40700 nM. In addition, the half-maximal effective concentration (EC50) was 1110 nM in data set [13], above 10500 nM in data set [14], 1970 nM in data set [15] and 1410 nM in data set [16].

`CCN1CCN(Cc2c(O)ccc3c(=O)c(Oc4ccccc4C(C)C)c(C(F)(F)F)oc23)CC1`: the EC50 in [1] is 226 nM; in [2], 59.2 nM; in [3], 223 nM; in data set [4], 69.6 nM; in data set [5] it was 102 nM; in [6], above 12800 nM. In addition, the EC50 in [7] was above 22400 nM; in data set [8] it was above 9980 nM; in data set [9], above 23300 nM; in [10] it was above 23300 nM; in data set [11] it was above 23300 nM; in data set [12] it was above 23300 nM. Moreover, the EC50 in data set [13] is 523 nM; in data set [14] it was 41.8 nM; in data set [15], 335 nM; in data set [16], 247 nM.
